From PMC3418399 (Molecular microbiology, 2012)
Entries after “also recorded” stand apart in the source; their conditions may differ. Like-named read-outs stand apart in the source and are kept apart here. Non-standard residues stand in square brackets, D forms with d.

How the values were obtained:
human red blood cells = test: Hemolysis; format: cell-based; details: for lysis of red blood cells: ≤100 μM
[1] = test system: human epithelial (HEp2) cells; test: Toxicity for cultured human epithelial cells; format: cell-based
[2] = test system: AD/CDR1 (Wild type CaCdr1p; AD/CaCDR1B); test: Agarose diffusion FLC chemosensitization assay; format: cell-based, Saccharomyces cerevisiae; details: for chemosensitization of cells overexpressing CaCdr1p to FLC: ~6 nmole/disk, FLC 40 μg ml^−1
[3] = biological target: T1, CaCdr1p-mediated rhodamine 6G efflux in AD/CaCDR1 cells (Candida albicans, UniProt P43071); test: Glucose-dependent rhodamine 6G efflux in whole cells; format: cell-based
T1 sequence (P43071 whole entry): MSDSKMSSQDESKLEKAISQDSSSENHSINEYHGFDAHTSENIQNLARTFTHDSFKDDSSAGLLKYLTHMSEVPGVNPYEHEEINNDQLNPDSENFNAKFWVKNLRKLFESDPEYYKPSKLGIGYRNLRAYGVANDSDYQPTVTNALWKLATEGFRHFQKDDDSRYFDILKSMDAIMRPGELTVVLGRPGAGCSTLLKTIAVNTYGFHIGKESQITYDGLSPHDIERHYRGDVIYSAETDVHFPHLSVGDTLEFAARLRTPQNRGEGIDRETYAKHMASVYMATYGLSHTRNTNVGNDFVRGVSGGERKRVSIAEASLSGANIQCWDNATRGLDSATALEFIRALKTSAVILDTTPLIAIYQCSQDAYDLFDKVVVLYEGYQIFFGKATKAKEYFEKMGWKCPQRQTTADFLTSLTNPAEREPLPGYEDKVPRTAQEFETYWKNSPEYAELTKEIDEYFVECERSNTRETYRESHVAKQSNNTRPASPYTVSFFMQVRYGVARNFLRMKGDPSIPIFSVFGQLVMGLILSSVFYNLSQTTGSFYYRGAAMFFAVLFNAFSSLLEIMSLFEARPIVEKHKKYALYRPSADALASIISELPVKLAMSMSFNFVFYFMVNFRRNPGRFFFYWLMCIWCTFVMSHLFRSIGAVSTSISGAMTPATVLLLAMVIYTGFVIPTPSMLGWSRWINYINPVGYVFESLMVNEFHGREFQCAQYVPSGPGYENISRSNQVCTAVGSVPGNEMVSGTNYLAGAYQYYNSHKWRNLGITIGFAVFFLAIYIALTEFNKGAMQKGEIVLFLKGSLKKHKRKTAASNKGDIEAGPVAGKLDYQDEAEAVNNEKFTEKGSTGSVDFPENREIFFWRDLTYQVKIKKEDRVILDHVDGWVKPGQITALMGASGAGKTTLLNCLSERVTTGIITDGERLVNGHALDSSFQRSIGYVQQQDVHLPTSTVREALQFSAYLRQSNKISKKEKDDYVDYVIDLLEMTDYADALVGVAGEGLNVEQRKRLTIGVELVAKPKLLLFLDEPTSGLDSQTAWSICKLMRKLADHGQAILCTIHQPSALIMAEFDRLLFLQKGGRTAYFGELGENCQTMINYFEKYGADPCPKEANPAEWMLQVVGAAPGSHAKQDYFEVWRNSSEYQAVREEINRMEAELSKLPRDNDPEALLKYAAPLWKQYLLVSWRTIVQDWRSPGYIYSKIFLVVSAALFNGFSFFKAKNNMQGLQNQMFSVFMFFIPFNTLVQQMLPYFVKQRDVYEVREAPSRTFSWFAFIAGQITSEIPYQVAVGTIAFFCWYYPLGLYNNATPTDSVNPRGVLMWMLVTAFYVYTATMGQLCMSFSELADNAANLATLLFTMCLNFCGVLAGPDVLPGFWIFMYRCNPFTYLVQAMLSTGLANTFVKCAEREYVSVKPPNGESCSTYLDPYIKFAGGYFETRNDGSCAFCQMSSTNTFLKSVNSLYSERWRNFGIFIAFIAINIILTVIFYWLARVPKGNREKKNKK

CaCdr2p = details: 1.25 μM; strain overexpressing CaCdr2p; ref Holmes et al., 2008; cited from earlier work
C. albicans MML611 = details: 0.62 μM; FLC-resistant MML611; ref Holmes et al., 2008; cited from earlier work
EL6 (CaCdr1p Q1445R) = test: MIC, liquid microdilution; format: cell-based, Saccharomyces cerevisiae; details: EL6, Q1445R; RC21 and rhodamines; CSM pH 7.0, 30°C, 48 h
EL4-2 (CaCdr1p Q1226R) = test: MIC, liquid microdilution; format: cell-based, Saccharomyces cerevisiae; details: EL4-2, Q1226R; RC21 and rhodamines; CSM pH 7.0, 30°C, 48 h
[4] = test system: S. cerevisiae AD/CaCDR1 variants; test: Spontaneous variants resistant to FLC chemosensitization; format: cell-based, Saccharomyces cerevisiae
C. albicans MML610 = details: 0.62 μM; FLC-susceptible parental strain MML610; ref Holmes et al., 2008; cited from earlier work
C. albicans strain CIA4 = test: Agarose diffusion / checkerboard FLC chemosensitization; format: cell-based, Candida albicans; details: FLC-susceptible strain CIA4; 7.5 nmole RC21
Method in brief: (§1)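 Agarose diffusion on C. albicans clinical isolates. Base CSM-ura with FLC at the indicated concentration was solidified with 0.6% agarose. Cells were layered over it in CSM-ura overlay (0.4% agarose plus FLC). Crude, non-HPLC-purified test peptide (7.5 nmole) was dried on a paper disk at 37 °C for 1-2 h and placed on the overlay. Plates were incubated at 30 °C for 48 h, and inhibition-zone diameters were compared with and without FLC.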

[5] = test system: AD/pABC3 or AD/CaCDR1 cells; test: Rhodamine 6G uptake in de-energised cells; format: cell-based, Saccharomyces cerevisiae; details: concentrations <20 μM
Method in brief: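 Host S. cerevisiae and Cdr1p-expressing cells were harvested at log phase, washed, and suspended in 50 mM HEPES-NaOH pH 7.0. They were de-energised with 5 mM 2-deoxyglucose (30 °C, 30 min), then given 15 μM R6G ± test peptide at OD600 1.0. Samples taken at time intervals were boiled 10 min in SDS/mercaptoethanol/Tris pH 6.8 lysis buffer. Released R6G was quantified fluorimetrically against a standard curve in lysis buffer.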

EL4-1 (CaCdr1p Q1226K) = test: MIC, liquid microdilution; format: cell-based, Saccharomyces cerevisiae; details: EL4-1, Q1226K; RC21 and rhodamines; CSM pH 7.0, 30°C, 48 h
Cdr1p ATPase = Cdr1p ATPase (Candida albicans, UniProt P43071); test: CaCdr1p ATPase inhibition assay; format: biochemical
Cdr1p ATPase, sequence (P43071 whole entry): as above

EL1/TM2 (CaCdr1p G547R) = test: MIC, liquid microdilution; format: cell-based, Saccharomyces cerevisiae; details: EL1/TM2, G547R; RC21 and rhodamines; CSM pH 7.0, 30°C, 48 h
[6] = test system: AD/CDR1 (Wild type CaCdr1p); test: MIC, liquid microdilution; format: cell-based, Saccharomyces cerevisiae; details: AD/CDR1, Wild type; RC21 and rhodamines; CSM pH 7.0, 30°C, 48 h
TM5 (CaCdr1p V674F) = test: MIC, liquid microdilution; format: cell-based, Saccharomyces cerevisiae; details: TM5, V674F; RC21 and rhodamines; CSM pH 7.0, 30°C, 48 h
AD/pABC3 (Control) [7] = test: Agarose diffusion FLC chemosensitization assay; format: cell-based, Saccharomyces cerevisiae; details: presence or absence of FLC at 1/4 MIC
Pma1p ATPase = biological target: T2, Pma1p ATPase (Saccharomyces cerevisiae, UniProt P05030); test: Pma1p ATPase assay; format: biochemical; details: read-out: IC50 Pma1p ATPase; pH 7.0, 10 μM oligomycin
T2 sequence (P05030 1-918): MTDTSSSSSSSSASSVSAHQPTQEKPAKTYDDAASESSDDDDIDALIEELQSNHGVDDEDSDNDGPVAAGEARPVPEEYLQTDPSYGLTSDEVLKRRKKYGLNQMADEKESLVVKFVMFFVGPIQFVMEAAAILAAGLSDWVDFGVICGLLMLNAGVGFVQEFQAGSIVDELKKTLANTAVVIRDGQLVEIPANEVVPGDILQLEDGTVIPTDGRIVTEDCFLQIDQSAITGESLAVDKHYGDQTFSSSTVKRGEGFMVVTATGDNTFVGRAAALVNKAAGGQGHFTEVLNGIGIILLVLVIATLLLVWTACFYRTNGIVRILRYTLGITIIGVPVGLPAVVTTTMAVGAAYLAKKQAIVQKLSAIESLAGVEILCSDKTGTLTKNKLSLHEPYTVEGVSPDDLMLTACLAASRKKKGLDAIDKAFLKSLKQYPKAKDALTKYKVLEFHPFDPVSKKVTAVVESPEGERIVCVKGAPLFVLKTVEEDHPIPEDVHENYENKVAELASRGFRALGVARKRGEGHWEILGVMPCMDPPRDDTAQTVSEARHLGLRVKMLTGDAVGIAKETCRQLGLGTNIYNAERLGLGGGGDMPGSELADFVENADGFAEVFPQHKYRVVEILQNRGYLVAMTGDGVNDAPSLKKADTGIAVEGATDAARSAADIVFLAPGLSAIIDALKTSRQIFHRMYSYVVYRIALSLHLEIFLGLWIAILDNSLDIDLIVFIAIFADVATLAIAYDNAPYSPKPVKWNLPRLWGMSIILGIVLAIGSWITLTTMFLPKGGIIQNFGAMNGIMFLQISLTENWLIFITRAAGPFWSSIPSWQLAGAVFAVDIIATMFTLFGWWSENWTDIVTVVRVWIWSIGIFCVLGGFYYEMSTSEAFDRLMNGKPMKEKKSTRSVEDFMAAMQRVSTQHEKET

[8] = biological target: T1, CaCdr1p-mediated rhodamine 6G efflux in AD/CaCDR1 cells; details: 1.25 μM; S. cerevisiae strain overexpressing CaCdr1p; ref Holmes et al., 2008; cited from earlier work
AD/pABC3 (Control) [9] = test: MIC, liquid microdilution; format: cell-based, Saccharomyces cerevisiae; details: AD/pABC3, Control; RC21 and rhodamines; CSM pH 7.0, 30°C, 48 h
EL3 (CaCdr1p Q714K) = test: MIC, liquid microdilution; format: cell-based, Saccharomyces cerevisiae; details: EL3, Q714K; RC21 and rhodamines; CSM pH 7.0, 30°C, 48 h
[10] = test system: C. albicans strain MML33 (deleted of both copies of CDR1); test: Agarose diffusion / checkerboard FLC chemosensitization; format: cell-based, Candida albicans; details: 7.5 nmole RC21
Method in brief: as §1

C[C@@H]1[C@H](O)[C@@H](C)/C=C/C=C/C=C/C=C/C=C/C=C/C=C/[C@H](O[C@@H]2O[C@H](C)[C@@H](O)[C@H](N)[C@@H]2O)C[C@@H]2O[C@](O)(C[C@@H](O)C[C@@H](O)[C@H](O)CC[C@@H](O)C[C@@H](O)CC(=O)O[C@H]1C)C[C@H](O)[C@H]2C(=O)O [Amphotericin B]
concentration causing complete lysis of red blood cells (human red blood cells; human): 3 µM | concentration rendering human epithelial cells inviable ([1]; human): 15 µM

D-NH2-FFKW(Mtr)QRRR-CONH2 [RC21v1]
chemosensitization of CaCdr1p-dependent FLC resistance ([2]; agarose diffusion assays, amount not stated (partly data not shown)): ineffective | chemosensitization of cells overexpressing CaCdr1p to FLC ([2]; agarose diffusion): inactive | concentration required to obtain a significant effect on R6G efflux ([3]; effect independent of glucose, non-specific membrane permeabilization): At least 40 μM

D-NH2-FFKWQRRR-CONH2 + Mtr (H-[dF][dF][dK][dW][dQ][dR][dR][dR]-NH2; also: + Mtr, position not given here) [RC21]
effect on glucose-dependent R6G efflux (CaCdr2p): no effect | inhibition of glucose-dependent R6G efflux (C. albicans MML611): 90% | MIC (EL6 (CaCdr1p Q1445R)): 20 µM | MIC (EL4-2 (CaCdr1p Q1226R)): 20 µM | Resistance to FLC chemosensitization ([4]; variant C1, Q1226K, External loop 4): High | Resistance to FLC chemosensitization ([4]; variant C2, G547R, TMD1, TMS2): High | Resistance to FLC chemosensitization ([4]; variant E1, V674F, TMD1, TMS5): Moderate | Resistance to FLC chemosensitization ([4]; variant E2, V674F, TMD1, TMS5): Moderate | Resistance to FLC chemosensitization ([4]; variant F1, Q1226K, External loop 4): High | Resistance to FLC chemosensitization ([4]; variant F2, Q1226K, External loop 4): High | Resistance to FLC chemosensitization ([4]; variant F3, Q714K, External loop 3): High | Resistance to FLC chemosensitization ([4]; variant HE2, Q1226R, External loop 4): High | inhibition of glucose-dependent R6G efflux (C. albicans MML610): detectably inhibited | effect on FLC susceptibility (C. albicans strain CIA4): conferred increased FLC susceptibility | effect on the rate of uptake of R6G [5]: no significant effect | MIC (EL4-1 (CaCdr1p Q1226K)): 20 µM | increase in potency against CaCdr1p ATPase activity during deconvolution (Cdr1p ATPase; IC50 = 20 → 1.3 μM): 16 fold | mode of inhibition of CaCdr1p ATPase (Cdr1p ATPase; preincubation of membranes with ATP): not a competitive inhibitor | MIC (EL1/TM2 (CaCdr1p G547R)): 20 µM | MIC [6]: 20 µM | lysis of red blood cells (human red blood cells): did not lyse; also recorded: did not hemolyse | MIC (TM5 (CaCdr1p V674F)): 20 µM | effect on growth of strain AD/pABC3 (AD/pABC3 (Control) [7]): no effect | IC50 (Pma1p ATPase): 5 µM | inhibition of glucose-dependent R6G efflux [8]: 90% | MIC (AD/pABC3 (Control) [9]): >20 µM | inhibition of FLC resistance mediated by over-expression in S. cerevisiae of CaCdr1p ([2]; crude RC21 6 nmole/disk, FLC at 1/4 MIC): inhibited FLC resistance | MIC (EL3 (CaCdr1p Q714K)): 20 µM | effect on FLC susceptibility [10]: minor effect

RC21v2: HPLC-purified RC21 derivative with a single Mtr group attached to one of its three C-terminal arginine residues (FFKWQRRR)
Resistance to FLC chemosensitization ([4]; variant R1, Q714K, External loop 3): High | Resistance to FLC chemosensitization ([4]; variant R2, Q1445K, External loop 6): High | Resistance to FLC chemosensitization ([4]; variant R3, Q1226K, External loop 4): High | Resistance to FLC chemosensitization ([4]; variant R4, Q1226K, External loop 4): High | lysis of red blood cells (human red blood cells): did not lyse; also recorded: did not hemolyse | IC50 (Pma1p ATPase): 5 µM | chemosensitization of yeast over-expressing CaCdr1p to FLC ([2]; ~5.5 nmol per disk, agarose diffusion): chemosensitized | chemosensitization of cells overexpressing CaCdr1p to FLC ([2]; agarose diffusion): chemosensitized | effect on growth or viability of a human epithelial cell line ([1]; 100 μM (≤100 μM in Fig. 7 legend)): did not affect; also recorded: did not kill | inhibition of glucose-dependent R6G efflux ([3]; 1.25 μM, after 5 minutes of preincubation): fully inhibited
